Measurements taken from ChEMBL document CHEMBL3826876, “Toward the Development of Specific G-Quadruplex Binders: Synthesis, Biophysical, and Biological Studies of New Hydrazone Derivatives” (J Med Chem, 2016).
Blank lines part the entries; values can stand above or below the compound they belong to. The source made the active and inactive calls. The calls are words filed in the database; no cut-off is given here.

Key:
[1] = Binding affinity to synthetic telomere 26 G-quadruplex DNA assessed as change in melting temperature at 4 mol equiv in presence of 100 mM KCl buffer by circular dichroism spectroscopic analysis
How it was run: (§1)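 CD melting, 20-100 °C at 1 °C/min, signal at 264 (parallel), 290 (antiparallel) or 280 nm (duplex). G4 DNA 10 µM or duplex 15 µM, folded by heating at 90 °C 5 min and slow cooling, in 10 mM potassium phosphate (c-kit1, Tel23, Tel26) or lithium phosphate (Tel23-p, ds12) pH 7.0 with 100 mM KCl. Ligand 4 equiv; Tm by curve fit, ΔTm vs DNA alone; duplicate average.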

[2] = Effect on synthetic c-KIT2 G-quadruplex DNA topology at 4 mol equiv by circular dichroism spectroscopic analysis
How it was run: (§2)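 CD spectra at 20 °C, 230-360 nm, 3 scans averaged, baseline subtracted; 10 µM G4 or 15 µM duplex in potassium- or lithium-phosphate pH 7.0 buffers with 100 mM KCl (c-kit2, c-myc: 5 mM potassium phosphate, 20 mM KCl); ligand 4 molar equiv added to folded DNA from 6 mM DMSO stock.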

[3] = Binding affinity to synthetic telomere 23 G-quadruplex DNA assessed as change in melting temperature at 4 mol equiv in presence of 100 mM KCl buffer by circular dichroism spectroscopic analysis; how it was run: as §1
[4] = Effect on synthetic telomere 26 G-quadruplex DNA topology at 4 mol equiv by circular dichroism spectroscopic analysis; how it was run: as §2
[5] = Effect on synthetic telomere 23 G-quadruplex DNA topology at 4 mol equiv by circular dichroism spectroscopic analysis; how it was run: as §2
[6] = Binding affinity to synthetic c-MYC G-quadruplex DNA assessed as change in melting temperature at 4 mol equiv in presence of 20 mM KCl buffer by circular dichroism spectroscopic analysis
[7] = Binding affinity to synthetic telomere 23 parallel G-quadruplex DNA assessed as change in melting temperature at 4 mol equiv in presence of 100 mM KCl buffer by circular dichroism spectroscopic analysis; how it was run: as §1
[8] = Effect on synthetic self-complementary DNA 12-mer duplex topology at 4 mol equiv in presence of K+ ions by circular dichroism spectroscopic analysis; how it was run: as §2
[9] = Effect on synthetic c-KIT1 G-quadruplex DNA topology at 4 mol equiv by circular dichroism spectroscopic analysis; how it was run: as §2
U2OS [10] = assay: Stabilization of nuclear G-quadruplex DNA in human U2OS cells at 10 uM after 24 hrs by DAPI staining based immunofluorescence assay; type: cell-based
How it was run: (§3)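 U2OS seeded at 100000 cells/ml, treated 24 h after seeding for 24 h; fixed methanol:acetic acid 3:1, 0.1% Triton X-100, 2% milk block. Stained with in-house His-purified BG4, anti-FLAG, Alexa 488 anti-rabbit; nuclei DAPI. Per-cell signal as corrected total cell fluorescence; Student's t test.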

[11] = Binding affinity to synthetic c-KIT2 G-quadruplex DNA assessed as change in melting temperature at 4 mol equiv in presence of 20 mM KCl buffer by circular dichroism spectroscopic analysis
How it was run: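 CD melting as for other targets (20-100 °C, 1 °C/min, 10 µM folded G4, ligand 4 equiv), but in 5 mM potassium phosphate with 20 mM KCl; c-kit2 read at 264 nm as parallel G4. ΔTm from fitted Tm, duplicate average.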

[12] = Effect on synthetic c-MYC G-quadruplex DNA topology at 4 mol equiv by circular dichroism spectroscopic analysis; how it was run: as §2
[13] = Binding affinity to synthetic c-KIT1 G-quadruplex DNA assessed as change in melting temperature at 4 mol equiv in presence of 100 mM KCl buffer by circular dichroism spectroscopic analysis; how it was run: as §1
[14] = Effect on synthetic telomere 23 parallel G-quadruplex DNA topology at 4 mol equiv by circular dichroism spectroscopic analysis; how it was run: as §2
Homo sapiens = organism: Homo sapiens; assay: Binding affinity to human 5'-FAM/3'-TAMRA labeled telomere 21 G-quadruplex DNA assessed as increase in melting temperature by FRET assay
How it was run: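 FRET melting screen in 60 mM potassium cacodylate pH 7.4, labelled probe 400 nM annealed at 85 °C for 10 min; ligands at various concentrations up to 20 µM, diluted from 10 mM DMSO stock via 10 mM HCl. Excitation 450-495 nm, emission 515-545 nm, 30-100 °C in 0.5 °C steps with 30 s hold; ΔTm by curve fitting, triplicate.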

[15] = Binding affinity to synthetic self-complementary DNA 12-mer duplex assessed as change in melting temperature at 4 mol equiv in presence of 100 mM KCl buffer by circular dichroism spectroscopic analysis; how it was run: as §1
U2OS [16] = assay: Cytotoxicity against human U2OS cells assessed as cell killing after 24 hrs by MTT assay; type: functional, cell-based
How it was run: (§4)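 U2OS and HCT116 in DMEM with 10% FBS, 1% L-glutamine, seeded at 40000 cells/ml; 24 h later exposed for 1 h or 24 h, then drug-free medium 1-2 days. MTT 1 h at 37 °C, DMSO solubilisation, absorbance 595 nm. IC50 by linear regression; two independent experiments in triplicate, mean ± SE.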

[17] = Cytotoxicity against human HCT116 cells assessed as cell killing after 1 hr by MTT assay; type: functional, cell-based; settings: HCT-116, 1 h; how it was run: as §4
U2OS [18] = assay: Cytotoxicity against human U2OS cells assessed as cell killing after 1 hr by MTT assay; type: functional, cell-based; how it was run: as §4
[19] = Cytotoxicity against human HCT116 cells assessed as cell killing after 24 hrs by MTT assay; type: functional, cell-based; settings: HCT-116, 24 h; how it was run: as §4
U2OS [20] = assay: Stabilization of nuclear G-quadruplex DNA in human U2OS cells at 2 to 10 uM after 24 hrs by DAPI staining based immunofluorescence assay; type: cell-based; how it was run: as §3

ΔTm [1]: -4.5 °C
Activity [2]: inactive
ΔTm [3]: -10 °C
Activity [4]: inactive
Activity [5]: inactive
ΔTm [6]: > 20 °C
ΔTm [7]: > 20 °C
Activity [8]: inactive
Activity [9]: inactive
ΔTm [11]: > 20 °C
Activity [12]: inactive
ΔTm [13]: > 15 °C
Activity [14]: inactive
Activity (Homo sapiens): Active
ΔTm [15]: 0.1 °C
Structure (SMILES): N=C(N)N/N=C/c1c(-c2ccccc2)nc2ccn3c(/C=N/N=C(N)N)c(-c4ccccc4)nc3n12
Activity (U2OS [10]): Active

Structure (SMILES): O=Cc1c(-c2ccccc2)nc2n1ccc1nc(-c3ccccc3)c(C=O)n12
IC50 (U2OS [16]): 9.16 µM
IC50 [17]: 16.8 µM
IC50 (U2OS [18]): 45.2 µM
IC50 [19]: 4.06 µM
Activity (U2OS [20]): inactive
